Experimental data pooled from the literature.
Each line is one published result; the experiments were not run side by side.
Matrix: plasma

SMILES	species	route	dose	setting	AUC(0-t)
C[C@@H](Oc1ccc(S(C)(=O)=O)cc1C(=O)N1C[C@@H]2C[C@]2(c2cc(C(F)(F)F)on2)C1)C(F)(F)F	human	oral	25 mg	fasted, tablet	8.7 µM·h
CC(C)n1cc(C#N)c2cc(-n3cc(C(=O)O)cn3)ccc21	male human	oral	600 mg	single dose, fasted, healthy volunteers	98800 ng·h/mL
CCOc1ccc(Cc2cc([C@@H]3S[C@H](CO)[C@@H](O)[C@H](O)[C@H]3O)c(OC)cc2C)cc1	male human	oral	5 mg	single dose, fasted, healthy volunteers	1650 ng·h/mL
C#Cc1cccc(Nc2ncnc3cc(OCCOC)c(OCCOC)cc23)c1	human	oral	50 mg	multiple doses, once daily, patients	24.9 µM·h
C[C@@]1(c2cc(NC(=O)c3ccc(C#N)cn3)ccc2F)C=CSC(N)=N1	human	oral	150 mg	single dose	14300 ng·h/mL
OC[C@H]1O[C@@H](c2ccc(Cl)c(Cc3ccc(O[C@H]4CCOC4)cc3)c2)[C@H](O)[C@@H](O)[C@@H]1O	human	oral	2.5 mg	single dose	0.402 µM·h
CNCC[C@H](Oc1cccc2ccccc12)c1cccs1	female human	oral	30 mg	multiple doses, once daily	135 ng·h/mL
CCNCCCNC/C=C\CNCCCNCC	human	intravenous	50 mg	patients, infusion	79.8 ng·h/mL
COc1ccc(-n2nc(C(N)=O)c3c2C(=O)N(c2ccc(N4CCCCC4=O)cc2)CC3)cc1	human	oral	10 mg	single dose, healthy volunteers	2480 ng·h/mL
CC[C@H](C)C(=O)O[C@H]1C[C@H](O)C=C2C=C[C@H](C)[C@H](CC[C@@H](O)C[C@@H](O)CC(=O)O)[C@H]21	human	oral	20 mg	–	46.7 ng·h/mL
O=C(O)C[C@H](O)C[C@H](O)/C=C/c1c(C2CC2)nc2ccccc2c1-c1ccc(F)cc1	human	oral	2 mg	single dose, fasted, healthy volunteers, tablet	243 ng·h/mL
Cc1nc(NC(=O)N2CCC[C@H]2C(N)=O)sc1-c1ccnc(C(C)(C)C(F)(F)F)c1	human	oral	90 mg	patients	7600 ng·h/mL
CO[C@@H]1[C@H](OC(=O)N2CC(CCN3CCOCC3)C2)CC[C@]2(CO2)[C@H]1[C@@]1(C)O[C@@H]1CC=C(C)C	human	subcutaneous	1.2 mg	single dose, healthy volunteers	5.45 ng·h/mL
CCOc1cc([C@@H](CS(C)(=O)=O)N2C(=O)c3cccc(NC(C)=O)c3C2=O)ccc1OC	human	oral	30 mg	single dose, healthy volunteers	2190 ng·h/mL
Oc1cc(O)c2c(c1)O[C@@H](c1ccc(O)c(O)c1)[C@@H](O)C2	human	oral	100 mg	single dose	14.2 ng·h/mL
COc1ccc([C@@H]2CN(C(=O)[C@@H](O)CO)C[C@@]2(C)[C@@H](C)O)cc1OC1CN(c2ccc(C)cn2)C1	human	oral	0.1 mg	single dose, healthy volunteers	52.7 ng·h/mL
COc1cc(N2CCC(N3CCN(C)CC3)CC2)ccc1Nc1ncnc(Nc2ccccc2S(=O)(=O)C(C)C)n1	human	oral	200 mg	multiple doses, patients	9170 ng·h/mL
CO[C@H]1CC[C@H](N2C(=O)CNc3ncc(-c4ccc(C(C)(C)O)nc4)nc32)CC1	human	oral	30 mg	multiple doses, patients	1440 ng·h/mL
Nc1cc(C(F)(F)F)c(-c2cc(N3CCOCC3)nc(N3CCOCC3)n2)cn1	human	oral	100 mg/day	patients	8800 ng·h/mL
O=C(/C=C/c1cccc(S(=O)(=O)Nc2ccccc2)c1)NO	human	intravenous	2000 mg/m²	patients	85200 ng·h/mL
C[C@@H](Nc1cc(F)cc(F)c1)c1cc(C(=O)N(C)C)cc2c(=O)cc(N3CCOCC3)oc12	human	oral	360 mg	single dose, patients	8350 ng·h/mL
NS(=O)(=O)c1ccc(NC(=O)Nc2ccc(F)cc2)cc1	human	oral	1000 mg	multiple doses, once daily	70700 ng·h/mL
COc1cc2c(Nc3ccc(Br)cc3F)ncnc2cc1OCC1CCN(C)CC1	human	oral	85 mg/m²	multiple doses, patients	15500 ng·h/mL
CCO[C@H]1CCN(Cc2c(OC)cc(C)c3[nH]ccc23)[C@H](c2ccc(C(=O)O)cc2)C1	human	oral	50 mg	multiple doses, twice daily, patients	8570 ng·h/mL
CCCCC1=NC2(CCCC2)C(=O)N1Cc1ccc(-c2ccccc2S(=O)(=O)Nc2noc(C)c2C)c(COCC)c1	human	oral	200 mg	single dose, fasted, healthy volunteers	58100 ng·h/mL
COc1cc2c(cc1OC)CN(CCc1ccc(NC(=O)c3cc(OC)c(OC)cc3NC(=O)c3cnc4ccccc4c3)cc1)CC2	human	intravenous	2 mg/kg	patients	11.9 µM·h
CC(C)(O)c1ccccc1-c1ccc2[nH]c(/C=C/c3ccc(C(F)(F)F)cc3)nc2c1	male human	oral	5 mg	single dose, fasted	350 ng·h/mL
COCCOc1cnc2ccn([C@H](C)c3nnc4c(F)cc(-c5cnn(C)c5)cn34)c(=O)c2c1	human	oral	25 mg	multiple doses, once daily, patients	5990 ng·h/mL
FC(F)(F)c1ccc(CNc2ccc(Cc3c[nH]c4ncc(Cl)cc34)cn2)cn1	human	oral	1200 mg	multiple doses, patients	29500 ng·h/mL
